Test results taken from ChEMBL document CHEMBL1811814, “Synthesis and evaluation of indole, pyrazole, chromone and pyrimidine based conjugates for tumor growth inhibitory activities--development of highly efficacious cytotoxic agents” (Eur J Med Chem, 2010).

How the values were obtained:
Assay type in all cases: functional
Set-up in all cases: scale not given: the % may be the effect or the level left
U-251 = test: Growth inhibition of human U251 cells assessed tumor cell growth at 10^-5 M
How it was run: (§1)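 Single-dose screen at 10^-5 M across the 60 human tumor cell line panel, run to NCI standards. The value is the percent growth of each cell line in the presence of compound. Compounds active at this dose moved on to five-concentration testing (10^-4 to 10^-8 M).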

NCI-H226 = test: Growth inhibition of human NCI-H226 cells assessed tumor cell growth at 10^-5 M
How it was run: (§2)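 NCI 60-human-tumor-cell-line panel screen. Each compound was tested at a single concentration of 10^-5 M, and percent growth of tumor cells was recorded for each cell line. Growth inhibition was expressed from these percent-growth values.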

Malme-3M = test: Growth inhibition of human MALME-3M cells assessed tumor cell growth at 10^-5 M; how it was run: as §2
HOP-62 = test: Growth inhibition of human HOP62 cells assessed tumor cell growth at 10^-5 M; how it was run: as §2
SK-OV-3 = test: Growth inhibition of human SKOV3 cells assessed tumor cell growth at 10^-5 M; how it was run: as §2
SNB-75 = test: Growth inhibition of human SNB75 cells assessed tumor cell growth at 10^-5 M; how it was run: as §1
TK-10 = test: Growth inhibition of human TK10 cells assessed tumor cell growth at 10^-5 M; how it was run: as §1
SK-MEL-2 = test: Growth inhibition of human SK-MEL-2 cells assessed tumor cell growth at 10^-5 M; how it was run: as §2
MDA-MB-231 = test: Growth inhibition of human MDA-MB-231 cells assessed tumor cell growth at 10^-5 M; how it was run: as §2
SF-268 = test: Growth inhibition of human SF268 cells assessed tumor cell growth at 10^-5 M; how it was run: as §2
HCC 2998 = test: Growth inhibition of human HCC2998 cells assessed tumor cell growth at 10^-5 M; how it was run: as §2
CAKI-1 = test: Growth inhibition of human Caki1 cells assessed tumor cell growth at 10^-5 M; how it was run: as §2
MOLT-4 = test: Growth inhibition of human MOLT4 cells assessed tumor cell growth at 10^-5 M; how it was run: as §2
A498 = test: Growth inhibition of human A498 cells assessed tumor cell growth at 10^-5 M; how it was run: as §2
SN12C = test: Growth inhibition of human SN12C cells assessed tumor cell growth at 10^-5 M; how it was run: as §2
KM12 = test: Growth inhibition of human KM12 cells assessed tumor cell growth at 10^-5 M; how it was run: as §2
OVCAR-3 = test: Growth inhibition of human OVCAR3 cells assessed tumor cell growth at 10^-5 M; how it was run: as §2
BT-549 = test: Growth inhibition of human BT549 cells assessed tumor cell growth at 10^-5 M; how it was run: as §2
MCF7 = test: Growth inhibition of human MCF7 cells assessed tumor cell growth at 10^-5 M; how it was run: as §2
SF-295 = test: Growth inhibition of human SF295 cells assessed tumor cell growth at 10^-5 M; how it was run: as §2
PC-3 = test: Growth inhibition of human PC3 cells assessed tumor cell growth at 10^-5 M; how it was run: as §2
OVCAR-5 = test: Growth inhibition of human OVCAR5 cells assessed tumor cell growth at 10^-5 M; how it was run: as §2
OVCAR-4 = test: Growth inhibition of human OVCAR4 cells assessed tumor cell growth at 10^-5 M; how it was run: as §2
K562 = test: Growth inhibition of human K562 cells assessed tumor cell growth at 10^-5 M; how it was run: as §2
NCI/ADR-RES = test: Growth inhibition of human NCI/ADR-RES cells assessed tumor cell growth at 10^-5 M; how it was run: as §2
UACC-62 = test: Growth inhibition of human UACC62 cells assessed tumor cell growth at 10^-5 M; how it was run: as §1
MDA-MB-435 = test: Growth inhibition of human MDA-MB-435 cells assessed tumor cell growth at 10^-5 M; how it was run: as §2
NCI-H522 = test: Growth inhibition of human NCI-H522 cells assessed tumor cell growth at 10^-5 M; how it was run: as §2
HL-60(TB) = test: Growth inhibition of human HL-60(TB) cells assessed tumor cell growth at 10^-5 M
How it was run: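 HL-60(TB), part of the 60-line panel, tested at a single concentration of 10^-5 M. The read-out is percent tumor cell growth relative to untreated growth.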

IGROV-1 = test: Growth inhibition of human IGROV1 cells assessed tumor cell growth at 10^-5 M; how it was run: as §2
T47D = test: Growth inhibition of human T47D cells assessed tumor cell growth at 10^-5 M; how it was run: as §1
OVCAR-8 = test: Growth inhibition of human OVCAR8 cells assessed tumor cell growth at 10^-5 M; how it was run: as §2
ACHN = test: Growth inhibition of human ACHN cells assessed tumor cell growth at 10^-5 M; how it was run: as §2
HT-29 = test: Growth inhibition of human HT-29 cells assessed tumor cell growth at 10^-5 M; how it was run: as §2
SK-MEL-5 = test: Growth inhibition of human SK-MEL-5 cells assessed tumor cell growth at 10^-5 M; how it was run: as §2
HOP-92 = test: Growth inhibition of human HOP92 cells assessed tumor cell growth at 10^-5 M; how it was run: as §2
RXF 393 = test: Growth inhibition of human RXF393 cells assessed tumor cell growth at 10^-5 M; how it was run: as §2
LOX IMVI = test: Growth inhibition of human LOXIMVI cells assessed tumor cell growth at 10^-5 M; how it was run: as §2
SF-539 = test: Growth inhibition of human SF539 cells assessed tumor cell growth at 10^-5 M; how it was run: as §2
DU-145 = test: Growth inhibition of human DU145 cells assessed tumor cell growth at 10^-5 M; how it was run: as §2
SW-620 = test: Growth inhibition of human SW620 cells assessed tumor cell growth at 10^-5 M; how it was run: as §1
NCI-H322M = test: Growth inhibition of human NCI-H322M cells assessed tumor cell growth at 10^-5 M; how it was run: as §2
HCT-15 = test: Growth inhibition of human HCT15 cells assessed tumor cell growth at 10^-5 M; how it was run: as §2
HCT-116 = test: Growth inhibition of human HCT116 cells assessed tumor cell growth at 10^-5 M; how it was run: as §2
UACC-257 = test: Growth inhibition of human UACC257 cells assessed tumor cell growth at 10^-5 M; how it was run: as §1
[1] = Growth inhibition of human Hs 578T cells assessed tumor cell growth at 10^-5 M; how it was run: as §2
CCRF-CEM = test: Growth inhibition of human CCRF-CEM cells assessed tumor cell growth at 10^-5 M; how it was run: as §2
M14 = test: Growth inhibition of human M14 cells assessed tumor cell growth at 10^-5 M; how it was run: as §2
COLO 205 = test: Growth inhibition of human COLO205 cells assessed tumor cell growth at 10^-5 M; how it was run: as §2
NCI-H460 = test: Growth inhibition of human NCI-H460 cells assessed tumor cell growth at 10^-5 M; how it was run: as §2
EKVX = test: Growth inhibition of human EKVX cells assessed tumor cell growth at 10^-5 M; how it was run: as §2
UO-31 = test: Growth inhibition of human UO31 cells assessed tumor cell growth at 10^-5 M; how it was run: as §1
A549 = test: Growth inhibition of human A549 cells assessed tumor cell growth at 10^-5 M; how it was run: as §2
MDA-MB-468 = test: Growth inhibition of human MDA-MB-468 cells assessed tumor cell growth at 10^-5 M; how it was run: as §2
786-0 = test: Growth inhibition of human 786-0 cells assessed tumor cell growth at 10^-5 M; how it was run: as §2
SK-MEL-28 = test: Growth inhibition of human SK-MEL-28 cells assessed tumor cell growth at 10^-5 M; how it was run: as §2
SNB-19 = test: Growth inhibition of human SNB19 cells assessed tumor cell growth at 10^-5 M; how it was run: as §1
NCI-H23 = test: Growth inhibition of human NCI-H23 cells assessed tumor cell growth at 10^-5 M; how it was run: as §2
[2] = Growth inhibition of human […] cells assessed tumor cell growth at 10^-5 M; how it was run: as §2

CC1=NN(c2cccc(Cl)c2)C(=O)/C1=C\c1cn(C(=O)c2c(Cl)cccc2Cl)c2ccccc12
Activity (U-251): 111.4%
Activity (NCI-H226): 97.86%
Activity (Malme-3M): 100.66%
Activity (HOP-62): 92.85%
Activity (SK-OV-3): 93.9%
Activity (SNB-75): 81.76%
Activity (TK-10): 123.88%
Activity (SK-MEL-2): 95.14%
Activity (MDA-MB-231): 82.49%
Activity (SF-268): 99.71%
Activity (HCC 2998): 87.28%
Activity (CAKI-1): 89.11%
Activity (MOLT-4): 78.5%
Activity (A498): 102.24%
Activity (SN12C): 100.77%
Activity (KM12): 100.84%
Activity (OVCAR-3): 105.51%
Activity (BT-549): 95.67%
Activity (MCF7): 84.58%
Activity (SF-295): 96.99%
Activity (PC-3): 93.89%
Activity (OVCAR-5): 78.09%
Activity (OVCAR-4): 94.88%
Activity (K562): 120.99%
Activity (NCI/ADR-RES): 90.21%
Activity (UACC-62): 84.14%
Activity (MDA-MB-435): 109.08%
Activity (NCI-H522): 87.52%
Activity (HL-60(TB)): 95.11%
Activity (IGROV-1): 100.26%
Activity (T47D): 77.75%
Activity (OVCAR-8): 89.79%
Activity (ACHN): 90.96%
Activity (HT-29): 110.62%
Activity (SK-MEL-5): 93.87%
Activity (HOP-92): 75.93%
Activity (RXF 393): 96.55%
Activity (LOX IMVI): 91.86%
Activity (SF-539): 88.35%
Activity (DU-145): 113.79%
Activity (SW-620): 96.65%
Activity (NCI-H322M): 99.91%
Activity (HCT-15): 102.31%
Activity (HCT-116): 93.25%
Activity (UACC-257): 88.84%
Activity [1]: 93.53%
Activity (CCRF-CEM): 107.14%
Activity (M14): 88.55%
Activity (COLO 205): 105.8%
Activity (NCI-H460): 102.74%
Activity (EKVX): 70.54%
Activity (UO-31): 75.46%
Activity (A549): 103.17%
Activity (MDA-MB-468): 98.04%
Activity (786-0): 101.2%
Activity (SK-MEL-28): 108.69%
Activity (SNB-19): 100.95%
Activity (NCI-H23): 78.46%

O=C1/C(=C\c2cn(C(=O)c3c(Cl)cccc3Cl)c3ccccc23)c2ccccc2N1C(=O)c1c(Cl)cccc1Cl
Activity (U-251): 87.1%
Activity (NCI-H226): 92.9%
Activity (Malme-3M): 94.9%
Activity (HOP-62): 98.7%
Activity (SK-OV-3): 93.4%
Activity (SNB-75): 88.8%
Activity (TK-10): 101%
Activity (SK-MEL-2): 92.3%
Activity (MDA-MB-231): 74.3%
Activity (SF-268): 95.7%
Activity (HCC 2998): 116%
Activity (CAKI-1): 67.5%
Activity (MOLT-4): 84%
Activity (A498): 126%
Activity (SN12C): 92.7%
Activity (KM12): 99.3%
Activity (OVCAR-3): 96.7%
Activity (BT-549): 85.3%
Activity (MCF7): 84.8%
Activity (SF-295): 90.6%
Activity (PC-3): 73.1%
Activity (OVCAR-5): 83.7%
Activity (OVCAR-4): 104%
Activity (K562): 85.2%
Activity (NCI/ADR-RES): 104%
Activity (UACC-62): 63.8%
Activity (MDA-MB-435): 112%
Activity (NCI-H522): 87.4%
Activity (HL-60(TB)): 109%
Activity (IGROV-1): 69.9%
Activity (T47D): 91.6%
Activity (OVCAR-8): 94.1%
Activity (ACHN): 78.6%
Activity (HT-29): 108%
Activity (SK-MEL-5): 84.8%
Activity (HOP-92): 48.5%
Activity (RXF 393): 113%
Activity (LOX IMVI): 95.8%
Activity (SF-539): 95%
Activity (DU-145): 135%
Activity (SW-620): 117%
Activity (NCI-H322M): 124%
Activity (HCT-15): 65.9%
Activity (HCT-116): 82.5%
Activity (UACC-257): 104%
Activity [1]: 152%
Activity (CCRF-CEM): 87%
Activity (M14): 94.2%
Activity (COLO 205): 69%
Activity (NCI-H460): 114%
Activity (EKVX): 99.4%
Activity (UO-31): 72%
Activity (A549): 91.2%
Activity (MDA-MB-468): 126%
Activity (786-0): 100%
Activity [2]: 75%
Activity (SK-MEL-28): 103%
Activity (SNB-19): 97.3%
Activity (NCI-H23): 96.6%
